In ChEMBL document CHEMBL1149072, “Cytotoxic constituents of Baccharis gaudichaudiana” (1994):
≈ marks a conversion by molar mass, not a printed value.

Key:
Type in all cases: functional
[1] = Cytotoxicity against human KBV1 cells; details: KB-V1, read-out: ED50 (the source's name)
Summary of the method: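 The KB-V1 line is multidrug resistant. It was derived from KB cells by extended exposure to sublethal vinblastine. It was tested in 96-well microtiter plates by a previously described method, with ED50 in µg/ml as the read-out.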

[2] = Cytotoxicity against human BC1 cells; details: read-out: ED50 (the source's name)
Summary of the method: (§1)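 These human cancer cell lines were established from primary tumors at the authors' institution. Cytotoxicity was assessed in 96-well microtiter plates by a previously described protocol and expressed as ED50 in µg/ml.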

P388 = experiment: Cytotoxicity against mouse P388 cells; details: read-out: ED50 (the source's name)
Summary of the method: (§2)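 The cell lines came from ATCC. Cytotoxicity was run in 96-well microtiter plates by a previously described method and reported as ED50 in µg/ml.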

SK-MEL-2 = experiment: Cytotoxicity against human SK-MEL-2 cells; details: read-out: ED50 (the source's name)
Lu1 = experiment: Cytotoxicity against human Lu1 cells; details: read-out: ED50 (the source's name); summary of the method: as §1
HT-1080 = experiment: Cytotoxicity against human HT1080 cells; details: read-out: ED50 (the source's name); summary of the method: as §2
Col2 = experiment: Cytotoxicity against human Col2 cells; details: read-out: ED50 (the source's name); summary of the method: as §1
KB = experiment: Cytotoxicity against human KB cells; details: read-out: ED50 (the source's name); summary of the method: as §2

O=c1cc(-c2ccc(O)cc2)oc2cc(O)cc(O)c12 [APIGENIN]
EC50 [1]: 16.8 µg/mL (≈ 62.2 µM)
EC50 [2]: > 20 µg/mL
EC50 (P388): 12.2 µg/mL (≈ 45.1 µM)
EC50 (SK-MEL-2): 13.6 µg/mL (≈ 50.3 µM)
EC50 (Lu1): 14 µg/mL (≈ 51.8 µM)
EC50 (HT-1080): 12.2 µg/mL (≈ 45.1 µM)
EC50 (Col2): 19.3 µg/mL (≈ 71.4 µM)
EC50 (KB): > 20 µg/mL

CC(=O)O[C@@H]1C=C2C(=O)OC[C@]23CC[C@@H](C)[C@](C)(CCC2=CC(=O)OC2)C3C1 (stereo partly drawn) [ARTICULIN ACETATE]
EC50 [1]: > 20 µg/mL
EC50 [2]: > 20 µg/mL
EC50 (P388): 1.7 µg/mL
EC50 (SK-MEL-2): > 20 µg/mL
EC50 (Lu1): > 20 µg/mL
EC50 (HT-1080): > 20 µg/mL
EC50 (Col2): > 20 µg/mL
EC50 (KB): > 20 µg/mL

C[C@H]1CC=C2C(CO)(CO)CCC[C@]2(C)C1CC[C@@H](CCO)COC(=O)/C=C/c1ccc(O)cc1 (stereo partly drawn) [GUADICHAUDOL C]
EC50 [1]: 4.7 µg/mL (≈ 9.66 µM)
EC50 [2]: 19 µg/mL (≈ 39 µM)
EC50 (P388): 2.4 µg/mL (≈ 4.93 µM)
EC50 (SK-MEL-2): 11.2 µg/mL (≈ 23 µM)
EC50 (Lu1): 13.1 µg/mL (≈ 26.9 µM)
EC50 (HT-1080): 12.4 µg/mL (≈ 25.5 µM)
EC50 (Col2): 19.3 µg/mL (≈ 39.7 µM)
EC50 (KB): > 20 µg/mL

C[C@@H]1CC[C@@]23COC(=O)[C@H]2C[C@@H](O)C=C3[C@@]1(C)CCc1ccoc1 [GUADICHAUDONE]
EC50 [1]: > 20 µg/mL
EC50 [2]: > 20 µg/mL
EC50 (P388): 11.7 µg/mL (≈ 35.4 µM)
EC50 (SK-MEL-2): > 20 µg/mL
EC50 (Lu1): > 20 µg/mL
EC50 (HT-1080): > 20 µg/mL
EC50 (Col2): > 20 µg/mL
EC50 (KB): > 20 µg/mL

COc1c(O)cc2oc(-c3ccc(O)cc3)cc(=O)c2c1O [HISPIDULIN]
EC50 [1]: 2.8 µg/mL (≈ 9.33 µM)
EC50 [2]: 19 µg/mL (≈ 63.3 µM)
EC50 (P388): 0.8 µg/mL (≈ 2.66 µM)
EC50 (SK-MEL-2): 11.5 µg/mL (≈ 38.3 µM)
EC50 (Lu1): 17.6 µg/mL (≈ 58.6 µM)
EC50 (HT-1080): 5.2 µg/mL (≈ 17.3 µM)
EC50 (Col2): > 20 µg/mL
EC50 (KB): 5.6 µg/mL (≈ 18.7 µM)

C=C1CC[C@@H]2[C@H]([C@H]3[C@H]1CC[C@]3(C)O)C2(C)C [SPATHULENOL]
EC50 [1]: > 20 µg/mL
EC50 [2]: > 20 µg/mL
EC50 (P388): > 20 µg/mL
EC50 (SK-MEL-2): 6.3 µg/mL (≈ 28.6 µM)
EC50 (Lu1): > 20 µg/mL
EC50 (HT-1080): > 20 µg/mL
EC50 (Col2): > 20 µg/mL
EC50 (KB): > 20 µg/mL
